Measurements: PubChem BioAssay
Calls of active or inactive are those of the source.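 Rule for the calls, unless noted: active = fluorescence slope higher than the sample average by over 3 SD (cut at about -0.22 in these data, passing the limit was not always enough); inactive = the rest.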

Assays:
[1] = inhibitors of TNFa-induced NFkB p65 translocation, primary screen, imaging, HUVEC, MLSMR starter and 10KST1 sets (AID 438;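 active = inhibition above 20% together with a positive visual image hit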;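 note: compound added about 3h40 before a 20 min TNFalpha stimulation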;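 for inhibition: signal is the nuclear over cytoplasmic p65 intensity ratio per well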); settings: HUVEC TNFa-induced p65 nuclear translocation; cell count: measured here: nuclei count (cytotoxicity indicator), at 2.08 µM; inhibition: at 2 µM, stronger effect = higher value, 0% TNFa-plus-vehicle, 100% no-TNFa wells
[2] = inhibitors of mutant huntingtin aggregation, primary screen, imaging, exon1htt(103Q)mCFP cells, high-content imaging (AID 483;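 active = visual image review flags a hit and inhibition of aggregation exceeds 20%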;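 note: compound exposure lasted 3 days before fixation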;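 for nuclei count: percent of the per-plate median nuclei count of sample wells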); settings: exon1htt(103Q)mCFP cell line, aggregate imaging, at 2 µM; inhibition of aggregation: stronger effect = higher value; nuclei count: measured here: cell count, toxicity
[3] = inhibitors of E-selectin induction by TNFa, primary screen, imaging, HUVEC, immunofluorescence, MLSMR starter and 10KST1 sets (AID 487;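 active = visually confirmed hit in the image check and inhibition above 20%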;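 for inhibition: signal is fraction of cell area covered by stained E-selectin grains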;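 for nuclei count: 100% = median nuclei count of all wells on the same plate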); settings: HUVEC TNFalpha-induced E-selectin immunofluorescence imaging, at 2 µM; inhibition: stronger effect = higher value; nuclei count: measured here: cell number, toxicity
[4] = target: Voltage-gated potassium channel subunit beta-2 (Rattus norvegicus) (UniProt P62483); assay: KvBeta enzyme negative modulators, primary screen, biochemical, NADPH fluorescence (AID 622); settings: recombinant KvBeta, 4-cyanobenzaldehyde reduction, at 10 µM, stronger effect = higher value;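 note: slope of raw intensity against log time taken from 70 to 1610 s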
Voltage-gated potassium channel subunit beta-2 (Rattus norvegicus), sequence (P62483 whole entry, looked up): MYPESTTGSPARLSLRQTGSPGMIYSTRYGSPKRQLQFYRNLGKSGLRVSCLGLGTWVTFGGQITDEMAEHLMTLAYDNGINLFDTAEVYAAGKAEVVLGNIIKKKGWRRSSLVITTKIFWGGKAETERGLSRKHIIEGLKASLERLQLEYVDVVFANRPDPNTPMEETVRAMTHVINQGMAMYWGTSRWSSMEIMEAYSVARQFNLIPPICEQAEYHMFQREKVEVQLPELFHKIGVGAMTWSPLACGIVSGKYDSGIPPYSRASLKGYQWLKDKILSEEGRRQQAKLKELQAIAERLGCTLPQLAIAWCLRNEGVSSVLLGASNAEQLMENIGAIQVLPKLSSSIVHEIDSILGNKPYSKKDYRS

[5] = target: Voltage-gated potassium channel subunit beta-2 (Rattus norvegicus) (UniProt P62483); assay: KvBeta positive modulators, primary screen, biochemical, NADPH fluorescence (AID 623;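 active = NADPH fluorescence slope more negative than the mean of all samples by about 3 SD, 99.7% confidence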;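 note: fluorescence intensity change per second fitted from 20 to 320 s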); settings: Recombinant KvBeta, NADPH fluorescence decrease slope, 10 min; at 10 µM; stronger effect = lower value
[6] = target: Muscarinic acetylcholine receptor M4 (Homo sapiens) (UniProt P08173); assay: compounds altering M4/GIRK thallium flux, either direction, primary screen, M4 allosteric agonist project, cell-based, HEK293 M4/GIRK, BTC-AM (AID 625;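 active = fluorescence slope after compound addition differing from the mean of all tested samples at 99.7% confidence, mostly higher but some lower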;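 note: thallium influx through GIRK channels coupled to M4 in HEK293 cells with BTC-AM dye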); settings: at 10 µM, actives lie on both sides
Muscarinic acetylcholine receptor M4 (Homo sapiens), sequence (P08173 whole entry, looked up): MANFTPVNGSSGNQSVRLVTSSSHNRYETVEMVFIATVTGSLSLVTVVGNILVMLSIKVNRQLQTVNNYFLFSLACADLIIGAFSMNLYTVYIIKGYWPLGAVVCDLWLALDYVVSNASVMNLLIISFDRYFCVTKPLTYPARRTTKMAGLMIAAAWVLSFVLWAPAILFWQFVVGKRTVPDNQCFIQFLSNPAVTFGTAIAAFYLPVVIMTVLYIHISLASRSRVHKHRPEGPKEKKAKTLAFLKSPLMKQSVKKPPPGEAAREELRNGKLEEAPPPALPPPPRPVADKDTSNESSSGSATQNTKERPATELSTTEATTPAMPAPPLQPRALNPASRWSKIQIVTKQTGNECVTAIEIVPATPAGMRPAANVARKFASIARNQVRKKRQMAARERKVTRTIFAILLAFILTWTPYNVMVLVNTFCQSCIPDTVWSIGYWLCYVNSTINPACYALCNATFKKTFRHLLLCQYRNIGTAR
In short: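 Material: HEK293 cells with M4 receptor and GIRK channels; Times: cells overnight at 37 °C, BTC-AM loading 1 h, reads 2 min total; Technique: kinetic BTC-AM fluorescence sampled at 1 Hz, 10 s pre-addition baseline; Read-out basis: slope over 15–24 s of trace normalized to starting intensity; Controls: carbachol positive, DMSO negative.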

[7] = inhibitors of Sendai virus-induced IRF3 signaling, primary screen, TLR/RLR signaling modifier project, cell-based, Sendai virus stimulus, luciferase, 10K MLSCN set (AID 602276;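 active = inhibition at or above 50% at 10 µM; inactive = inhibition below 50%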;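 note: firefly luciferase from ISG56 promoter only with Renilla not read in this screen; 0% = Sendai virus plus DMSO and 100% = medium plus DMSO without virus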); settings: HEK293 RL24 IRF3 luciferase reporter, at 10 µM, stronger effect = higher value
[8] = inhibitors of poly I:C-induced TLR3 signaling, primary screen, cell-based, poly I:C stimulus, luciferase, 10K MLSCN set (AID 602277;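 active = inhibition of the reporter signal at or above 50%; inactive = inhibition below 50%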); settings: HEK293-TLR3 RL24 IRF3 luciferase reporter, at 10 µM, stronger effect = higher value

Row | SMILES | cell count [1] | inhibition [1] | inhibition of aggregation [2] | nuclei count [2] [%] | inhibition [3] | nuclei count [3] [%] | fluorescence slope [4] | NADPH fluorescence slope [5] | fluorescence slope [6] | inhibition [7] | inhibition [8]
1 | Cc1ccc(-c2nnn(CC(=O)N(CC3CCCO3)C(C(=O)NC(C)(C)C)c3ccc(F)cc3)n2)o1 (centres undefined) | 415 | 5.7% (inactive) | 3.4% (inactive) | 112 | -64% (inactive) | 118 | -0.563 (inactive) | -3.8e-05 (inactive) | 0.00486 (inactive) | 9.86% (inactive) | 15.3% (inactive)
2 | CSc1nnc(-c2nnc(SC)n2-c2ccccc2)n1-c1ccccc1 | 879 | -9.3% (inactive) | -8% (inactive) | 109 | -143% (inactive) | 123 | -0.532 (inactive) | -2.1e-05 (inactive) | 0.00464 (inactive) | 9.27% (inactive) | 27.2% (inactive)
3 | Cc1cccc2cc(CN(Cc3nnnn3Cc3ccccc3)C3CCCC3)c(=O)[nH]c12 | 561 | -9% (inactive) | -39.5% (inactive) | 76.4 | -35.7% (inactive) | 111 | -0.483 (inactive) | -0.00011 (inactive) | 0.00509 (inactive) | 14.3% (inactive) | 15% (inactive)
4 | COc1ccccc1C(=O)Nc1ccccc1C(=O)N1CCCC1 | 675 | -6.5% (inactive) | -2.4% (inactive) | 108 | -95.5% (inactive) | 115 | -0.583 (inactive) | -5.2e-05 (inactive) | 0.00691 (inactive) | 15.4% (inactive) | 17% (inactive)
5 | O=c1cc(CSc2nnc(COc3ccc(Cl)cc3)o2)c2ccccc2[nH]1 | 544 | -6.2% (inactive) | 8% (inactive) | 98.4 | -46.6% (inactive) | 153 | -0.497 (inactive) | 7.1e-08 (inactive) | 0.00464 (inactive) | 1.93% (inactive) | -11.9% (inactive)
6 | Cc1ccc(NC(=O)CS(=O)CC(=O)NCC2CCCO2)cc1 (centres undefined) | 515 | 7.1% (inactive) | 17.5% (inactive) | 100 | -38.7% (inactive) | 117 | -0.309 (inactive) | 1.2e-05 (inactive) | 0.00727 (inactive) | -20.7% (inactive) | -6.01% (inactive)
7 | COc1ccc(CC(=O)Nc2c3c(nn2-c2cccc(Cl)c2)CS(=O)(=O)C3)cc1 | 785 | -11.6% (inactive) | -2.4% (inactive) | 98.5 | -28.2% (inactive) | 107 | -0.529 (inactive) | 1.2e-05 (inactive) | 0.00322 (inactive) | 19.7% (inactive) | 20.9% (inactive)
8 | CC(=O)c1ccc(Oc2cc(C)nc(-n3nc(C)cc3C)n2)cc1 | 468 | -15.6% (inactive) | -50.7% (inactive) | 1.1 | -17.9% (inactive) | 102 | -0.547 (inactive) | 1.9e-05 (inactive) | 0.00511 (inactive) | -4.86% (inactive) | 78.2% (active)
9 | COc1ccc(CN2C(=O)c3cccnc3C2Nc2cc(Cl)ccc2OC)cc1 (centres undefined) | 482 | 3% (inactive) | 0.1% (inactive) | 105 | -26.9% (inactive) | 112 | -0.445 (inactive) | 0.00011 (inactive) | 0.00665 (inactive) | -6.43% (inactive) | -6.33% (inactive)
10 | O=C(Cn1c(=O)[nH]c2ccsc2c1=O)N1CCN(c2ccc(F)cc2)CC1 | 654 | -29.9% (inactive) | -0.5% (inactive) | 106 | -34.1% (inactive) | 121 | -0.451 (inactive) | -3e-05 (inactive) | 0.00533 (inactive) | 15.1% (inactive) | 21.3% (inactive)
11 | Cc1cc(Nc2ccccc2)n(CCC#N)n1 | 350 | 1.6% (inactive) | -7.9% (inactive) | 96.4 | -89.1% (inactive) | 129 | -0.415 (inactive) | -8.1e-05 (inactive) | 0.00613 (inactive) | 15.7% (inactive) | 14.3% (inactive)
12 | COc1ccc(CN2CC(C(=O)NCCCOC(C)C)CC2=O)cc1 (centres undefined) | 766 | -12.7% (inactive) | -17.1% (inactive) | 102 | -63.4% (inactive) | 122 | -0.522 (inactive) | -6.3e-05 (inactive) | 0.00604 (inactive) | -10% (inactive) | -6.2% (inactive)
13 | Cc1ccccc1NS(=O)(=O)c1ccc(NC(=O)c2ccco2)cc1 | 349 | 1.1% (inactive) | 5.8% (inactive) | 94.7 | -24.6% (inactive) | 119 | -0.587 (inactive) | 1.9e-07 (inactive) | 0.00578 (inactive) | 15.3% (inactive) | 13.6% (inactive)
14 | Cc1cc2ncn(C(=O)N3CCOCC3)c2cc1C | 309 | -2.5% (inactive) | 27.9% (inactive) | 97.2 | -61.7% (inactive) | 122 | -0.572 (inactive) | -3.6e-05 (inactive) | 0.00619 (inactive) | 4.38% (inactive) | 3.06% (inactive)
